Experimental data published in ChEMBL document CHEMBL5576109, “Hydantoin derivative dimers as broad-spectrum antimicrobial agents against ESKAPE pathogens with enhanced killing rate and stability” (RSC Med Chem, 2024).
Values after ≈ are worked out from the molar mass of the structure shown. Active and inactive are the calls of the source. The calls are words filed in the database; no cut-off is given here.

How the values were obtained:
Escherichia coli [1] = experiment: Antibacterial activity against Escherichia coli ATCC 25922 assessed as inhibition of bacterial growth by measuring fold increase in MIC measured after 16 to 18 hrs in presence of 10% FBS by TECAN SPARK microplate reader analysis; type: functional; settings: time 16-18 hrs
In short: (§1)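 Salt/serum stability. Exponential-phase bacteria incubated 16–18 h with compound in medium supplemented with 10 mM NaCl, 10 mM KCl, 10 mM MgCl2, 10% DMEM or 10% FBS. Stability judged from the change in MIC.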

Escherichia coli [2] = experiment: Bactericidal activity against Escherichia coli ATCC 25922 assessed as reduction in colony forming units incubated for 15 to 120 mins by time-kill kinetics assay; type: functional, organism-based; settings: time 15-120 min
In short: (§2)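 Bacteria grown at 37 °C to mid-log phase and diluted to 1 × 10^6 CFU/mL. […] Mixtures diluted 10^2–10^4-fold and plated on TSB agar; colonies counted after 20 h at 37 °C.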

Escherichia coli [3] = experiment: Induction of ROS generation in Escherichia coli ATCC 25922 assessed as increase in fluorescence intensity incubated for 30 mins by DCFH-DA staining based analysis; type: functional, organism-based
In short: (§3)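 Overnight 37 °C cultures washed three times and resuspended in PBS, diluted to OD600 0.1, and mixed with DCFH-DA (5 µM). Treated with a range of compound concentrations for 30 min at 37 °C in the dark. Fluorescence read at Ex 488 / Em 530 nm.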

Escherichia coli [4] = experiment: Antibacterial activity against Escherichia coli ATCC 25922 assessed as inhibition of bacterial growth by measuring fold increase in MIC compound preincubated at 80 degree C for 1 hr followed by bacterial culture addition and measured after 16 to 18 hrs by TECAN SPARK microplate reader analysis; type: functional; settings: time 16-18 hrs
Staphylococcus aureus [5] = experiment: Induction of inner membrane permeabilization in Staphylococcus aureus ATCC 29213 assessed as increase in fluorescence intensity incubated for 1 hr by propidium iodide staining based TECAN SPARK microplate reader analysis; type: functional, organism-based
In short: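 Overnight 37 °C cultures resuspended in PBS and diluted to OD600 0.1. Propidium iodide added (5 µM final) for 30 min. Treated with a range of compound concentrations for 1 h in the dark; fluorescence read at Ex 535 / Em 615 nm.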

Staphylococcus aureus [6] = experiment: Antibacterial activity against Staphylococcus aureus ATCC 29213 assessed as inhibition of bacterial growth by measuring fold increase in MIC compound preincubated at 120 degree C for 1 hr followed by bacterial culture addition and measured after 16 to 18 hrs by TECAN SPARK microplate reader analysis; type: functional; settings: time 16-18 hrs
Escherichia coli [7] = experiment: Drug resistance, ratio of MIC for Escherichia coli ATCC 25922 after 25 passages to MIC for Escherichia coli ATCC 25922 after initial exposure; type: functional
In short: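 Serial passage resistance selection: after each broth MIC determination, bacteria from the 1/2 MIC well were withdrawn and diluted to 1 × 10^6 CFU/mL for the next MIC measurement. Repeated for 25 passages; MIC after passage 25 compared with the initial MIC.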

Staphylococcus aureus [8] = experiment: Bactericidal activity against Staphylococcus aureus ATCC 29213 assessed as inhibition of bacterial growth at 1 to 4 times of MIC measured within 1 hr mins by time-kill kinetics assay relative to control; type: functional; in short: as §2
Staphylococcus aureus [9] = experiment: Induction of morphological changes in Staphylococcus aureus ATCC 29213 assessed as cell wrinkled at 8 time of MIC for 6 hrs by scanning electron microscopy; type: functional, organism-based
In short: (§4)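 Mid-log cells exposed to compound for 6 h at 37 °C alongside untreated controls. Cells pelleted (3000 rpm, 15 min), washed four times in PBS, and fixed with 2.5% glutaraldehyde. Dehydrated through graded ethanol, critical-point dried and gold-coated, then imaged by SEM.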

Staphylococcus aureus [10] = experiment: Induction of membrane disruption in Staphylococcus aureus ATCC 29213 assessed as increase in red fluorescence at 8 times of MIC for 6 hrs by Hoechst 33342 and propidium iodide staining based confocal microscopic analysis; type: functional, organism-based
Staphylococcus aureus [11] = experiment: Bactericidal activity against Staphylococcus aureus ATCC 29213 assessed as reduction in colony forming units at 4 times of MIC within 15 mins by time-kill kinetics assay; type: functional, organism-based; in short: as §2
Staphylococcus aureus [12] = experiment: Induction of ROS generation in Staphylococcus aureus ATCC 29213 assessed as increase in fluorescence intensity incubated for 30 mins by DCFH-DA staining based analysis; type: functional, organism-based; in short: as §3
Escherichia coli [13] = experiment: Bactericidal activity against Escherichia coli ATCC 25922 assessed as reduction in colony forming units at 1 to 4 times of MIC by time-kill kinetics assay; type: functional, organism-based; settings: time 15-120 min, TDE = time-dependent effect; in short: as §2
[14] = Hemolytic activity in mouse red blood cells assessed as hemolysis incubated for 1 hr by TECAN SPARK microplate reader analysis; type: toxicity, cell-based, Erythrocyte; settings: red blood cells (erythrocytes)
In short: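 Mouse RBCs washed three times in 1× PBS by centrifugation (3500 rpm, 10 min) and made up as a 5% v/v suspension. Incubated with 2-fold serially diluted compound in PBS for 1 h at 37 °C, then centrifuged. Supernatant diluted in PBS and A540 read. % hemolysis calculated relative to 1% Triton X-100 (100%) and PBS (0%).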

Escherichia coli [15] = experiment: Bactericidal activity against Escherichia coli ATCC 25922 assessed as inhibition of bacterial growth at 1 to 4 times of MIC measured within 1 hr mins by time-kill kinetics assay relative to control; type: functional; in short: as §2
Enterococcus faecalis = experiment: Antibacterial activity against Enterococcus faecalis ATCC 29212 assessed as reduction bacterial growth after 16 hrs by TECAN SPARK microplate reader analysis; type: functional
In short: (§5)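 Single colony grown overnight in 4 mL TSB at 37 °C, diluted 100-fold and grown to mid-log phase. Compounds 2-fold serially diluted in TSB and mixed 1:1 with bacteria in TSB (1 × 10^6 CFU/mL). Incubated 16 h at 37 °C, then A600 read. MIC taken as the lowest concentration giving complete growth inhibition.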

Staphylococcus aureus [16] = experiment: Induction of morphological changes in Staphylococcus aureus ATCC 29213 assessed as cell collapse at 8 time of MIC for 6 hrs by scanning electron microscopy; type: functional, organism-based; in short: as §4
Staphylococcus aureus [17] = experiment: Induction of cytoplasmic membrane depolarization in Staphylococcus aureus ATCC 29213 assessed as increase in fluorescence intensity by DiSC3(5) staining based analysis; type: functional, organism-based
In short: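 Mid-log cells washed in 5 mM HEPES/5 mM glucose and resuspended at 10^6 CFU/mL in glucose/HEPES/100 mM KCl (1:1:1). DiSC3(5) added and fluorescence (Ex 622 / Em 670 nm) followed for 30 min at 37 °C until minimal. Compound then added and the fluorescence rise recorded.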

Staphylococcus aureus [18] = experiment: Bactericidal activity against Staphylococcus aureus ATCC 29213 assessed as reduction in colony forming units incubated for 15 to 120 mins by time-kill kinetics assay; type: functional, organism-based; settings: time 15-120 min; in short: as §2
Escherichia coli [19] = experiment: Antibacterial activity against Escherichia coli ATCC 25922 assessed as inhibition of bacterial growth by measuring fold increase in MIC measured after 16 to 18 hrs in presence of MgCl2 by TECAN SPARK microplate reader analysis; type: functional; settings: time 16-18 hrs; in short: as §1
Escherichia coli [20] = experiment: Induction of morphological changes in Escherichia coli ATCC 25922 assessed as cell wrinkled at 8 time of MIC for 6 hrs by scanning electron microscopy; type: functional, organism-based; in short: as §4
Escherichia coli [21] = experiment: Antibacterial activity against Escherichia coli ATCC 25922 assessed as reduction bacterial growth after 16 hrs by TECAN SPARK microplate reader analysis; type: functional; in short: as §5

CCCCCCN1C(=O)[C@H](CCCCNC(=N)N)N(Cc2ccc(-c3ccc(CN4C(=O)N(CCCCCC)C(=O)[C@@H]4CCCCNC(=N)N)cc3)cc2)C1=O
fold change (FC) (Escherichia coli [1]): 1
Activity (Escherichia coli [2]): Dose-Dependent Effect
Activity (Escherichia coli [3]): Dose-Dependent Effect
fold change (FC) (Escherichia coli [4]): 1
Activity (Staphylococcus aureus [5]): Dose-Dependent Effect
fold change (FC) (Staphylococcus aureus [6]): 1
Ratio (Escherichia coli [7]): <=4
inhibition (INH) (Staphylococcus aureus [8]): 100%
Activity (Staphylococcus aureus [9]): Active
Activity (Staphylococcus aureus [10]): Active
Activity (Staphylococcus aureus [11]): Active
Activity (Staphylococcus aureus [12]): Dose-Dependent Effect
Activity (Escherichia coli [13]): Tde
HC50 at 1 h [14]: 61 µg/mL
inhibition (INH) (Escherichia coli [15]): 100%
MIC (Enterococcus faecalis): 3.91 µg/mL (≈ 5.06 µM)
Activity (Staphylococcus aureus [16]): Active
Activity (Staphylococcus aureus [17]): Dose-Dependent Effect
Activity (Staphylococcus aureus [18]): Dose-Dependent Effect
fold change (FC) (Escherichia coli [19]): 1
Activity (Escherichia coli [20]): Active
MIC (Escherichia coli [21]): 3.91 µg/mL (≈ 5.06 µM)
